# Measured values from ChEMBL document CHEMBL1145520, “RAS-RAF-MEK-dependent oxidative cell death involving voltage-dependent anion channels” (Nature, 2007).
# Active and inactive are the calls of the source. The calls are words filed in the database; no cut-off is given here.
# Tests used:
# BJ [1] = test: Antitumor activity against human BJ cells expressing TERT, LT, ST and RAS G12V mutant genes assessed as survival relative to control; assay type: functional
# HT-1080 = test: Antitumor activity against human HT1080 cells assessed as survival relative to control; assay type: functional
# BJ [2] = test: Induction of cell death in human BJ cells expressing TERT, LT, ST and RAS G12V mutant genes cells at 9 uM; assay type: functional, cell-based
# BJ [3] = test: Induction of mitochondrial structural integrity loss in human BJ cells expressing TERT, LT, ST and RAS G12V mutant genes cells at 1 uM after 5 hrs; assay type: functional, cell-based
# Procedure, shortened: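 Mitochondria of BJ-TERT/LT/ST/RASV12 cells examined by transmission electron microscopy after staurosporine 1 µM for 5 h. Fixed in 2.5% glutaraldehyde in Sorenson's buffer pH 7.2, post-fixed in 1% OsO4, block-stained with tannic acid, resin-embedded. Thin sections stained with uranyl acetate and lead citrate.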
# BJ [4] = test: Induction of cytochrome c release in mitochondrial fraction of human BJ cell expressing TERT, LT, ST and RAS G12V mutant genes at 1 uM; assay type: functional, cell-based
# Procedure, shortened: (§1)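 BJ-TERT/LT/ST/RASV12 cells (3 × 10^6 per dish, overnight at 37 °C, 5% CO2) treated with staurosporine 1 µM for 6 h. Cells swollen on ice 15 min in sucrose/HEPES pH 7.5 buffer, lysed through 25-gauge needle. Nuclei removed at 400g, mitochondria pelleted at 10,500g. Cytosolic supernatant and mitochondrial pellet probed for cytochrome c by western blot.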
# BJ [5] = test: Induction of cytochrome c release in cytosolic fraction of human BJ cell expressing TERT, LT, ST and RAS G12V mutant genes at 1 uM; assay type: functional, cell-based; procedure, shortened: as §1
Structure (SMILES),Survival (BJ [1]),Survival (HT-1080),other results
N#CC(=C(/N)Sc1ccccc1N)/C(C#N)=C(\N)Sc1ccccc1N,82%,17%,–
CC(C)NC(=O)N(CCN1CCN(C(=O)COc2ccc(Cl)cc2)CC1)Cc1ccc(F)cc1,–,–,IC50 (BJ [2]): 10 µM
CN[C@@H]1C[C@H]2O[C@@](C)([C@@H]1OC)n1c3ccccc3c3c4c(c5c6ccccc6n2c5c31)C(=O)NC4,–,–,Activity (BJ [3]): inactive; Activity (BJ [4]): Active; Activity (BJ [5]): Active
COc1cccc(-c2cc(=O)c3ccccc3o2)c1N,78%,26%,–
